Among the data in the RNAGym collection of RNA variant scans (doi:10.1126/science.aae0568) are yeast fitness values, retold here.

To fix the notation:
B1: tRNA (parent)
chain: GUUCCGUUGGCGUAAUGGUAACGCGUCUCCCUCCUAAGGAGAAGACUGCGGGUUCGAGUCCCGUACGGAACG

Variants at the floor of the assay were thinned out.

In this series the parent is B1. As to the kind of experiment: yeast fitness relative to wild type (ratio to wild type); higher = fitter; tRNA-Arg(CCU), competitive growth, 37 C, YPD. In outline: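 Variants of the tRNA-Arg(CCU) gene were chemically synthesised with a 3% per-site mutation rate across 69 sites and placed at the native genomic locus in Saccharomyces cerevisiae. Six parallel replicates of the pooled strains were competed in YPD at 37°C for 24 hours, and gene amplicons from the start and end populations were read by 100-nucleotide paired-end sequencing. Darwinian fitness relative to wild type was derived from changes in genotype frequencies. Genotypes required ≥ 100 starting reads, and estimates < 0.5 were set to 0.5.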
With C11A C27G C61A, the yeast fitness was no more than 0.5. In the case of C11A C27U G41C A42G C60G, the yeast fitness is no more than 0.5. To G10U G17A C29G C55G C60U belongs no more than 0.5; to C11A C30U C49G G50A U64A, no more than 0.5; to C11A A15G G58C, 0.505. With C11A A21C U26G A65G A69C, the yeast fitness worked out at 0.525. Consider C11A A15U A20G, for which the yeast fitness is no more than 0.5.

On to C11A A14U A42G C62A C66U, for which the yeast fitness is no more than 0.5. On to G10U G17A C24A C62U C66U, for which the yeast fitness is no more than 0.5. On to G10U C66U, for which the yeast fitness is 0.794. To C11A A57G A69G belongs no more than 0.5; to C11A A37U G67A, no more than 0.5; to C11A C24U, 0.61.

With C11A C61G A65C A70C, the yeast fitness is no more than 0.5. With C11A A21C C34A A57U C61A, the yeast fitness turned out to be 0.539. With G10C U19A, the yeast fitness worked out at 0.612. Consider G10C U19G, for which the yeast fitness was determined as 0.552. For C11A C27G C55A C61G, the yeast fitness was no more than 0.5.

Consider G10C U19A C24U, for which the yeast fitness was determined as 0.531. Turning to C11A C60A, the yeast fitness was no more than 0.5. Consider C11A C46A, for which the yeast fitness came out at 0.745. On to C11A C46G, for which the yeast fitness stood at 0.651. To C11A A14G C24U G41C C55G belongs 0.581; to C11A A42U, 0.724; to C11A C31A G51C, no more than 0.5. To C11A A21U belongs 0.606; to C11A A21C, 0.557. Regarding C11A A20U C27U U47C G50A, the yeast fitness is 0.618. C11A C22G U53C C66U: the yeast fitness was no more than 0.5.

Consider G10C U32A A36G, for which the yeast fitness was no more than 0.5.

Turning to C11A C24U C31U C61U G67A, the yeast fitness was no more than 0.5. Take C11A C24U C31U G67A: the yeast fitness was no more than 0.5.

For the variant C11A C29A G67C, the yeast fitness was no more than 0.5. In the case of C11A A20G C55U C61A, the yeast fitness is no more than 0.5. In the case of G10U U16A G25A C49U G50C, the yeast fitness was no more than 0.5.

As for C11A C27U C60G, the yeast fitness came to 0.532. For C11A C31G C33U C61G U64A, the yeast fitness was no more than 0.5. In the case of C11A C29U C33U, the yeast fitness was no more than 0.5. C11A C31U A69C A70G: the yeast fitness was no more than 0.5. With G10C U35G A69C, the yeast fitness was no more than 0.5. To C11A A15C C24G C61A A69C belongs no more than 0.5; to C11A C27A A69U, no more than 0.5; to C11A C55G C66A, no more than 0.5. Consider C11A G12C C33U A43C, for which the yeast fitness is no more than 0.5. C11A C30G A45U G56C: the yeast fitness was no more than 0.5.

With C11A A21C C31A, the yeast fitness amounted to 0.567. To C11A C29A C46A A70G belongs 0.541. To C11A A42C A65U C66U belongs 0.623; to C11A A21U C49A, no more than 0.5.

C11A A37G C49A: the yeast fitness was 0.653. Consider C11A C29G, for which the yeast fitness was 0.654. To C11A C27U C33U U35C C62U A65G belongs no more than 0.5; to G10C U35G C62G, 0.52. C11A A15C A57G C61U: the yeast fitness is no more than 0.5. As to C11A C33U U54C, the yeast fitness was no more than 0.5.

Turning to C11A A15G C61U, the yeast fitness turned out to be 0.528. Turning to C11A A65G C66U, the yeast fitness was determined as 0.571. As for C11A A65C, the yeast fitness came to 0.607.

Take C11A A42C G50C A57C C61G: the yeast fitness is no more than 0.5.

For the variant C11A A21C C31A C55G, the yeast fitness is no more than 0.5. Turning to C11A A43U C46U U47G G58A, the yeast fitness is no more than 0.5. C11A A37U: the yeast fitness was found to be 0.587. To C11A A37G belongs 0.566; to C11A G17A U35G, no more than 0.5. Turning to C11A G18C C27A G48A U54C, the yeast fitness worked out at 0.76.

As to C11A A37C C49G C66A, the yeast fitness was no more than 0.5. On to C11A C29G A57G, for which the yeast fitness is no more than 0.5. Consider C11A A21C G39C, for which the yeast fitness was no more than 0.5. Regarding C11A C29U C31G G58C, the yeast fitness is no more than 0.5. C11A C29A G52C G68C: the yeast fitness was no more than 0.5.

With C11A C66G, the yeast fitness turned out to be 0.613. Consider C11A A20C C29U, for which the yeast fitness turned out to be 0.564. Consider C11A C49G A69U, for which the yeast fitness is 0.585.

Take C11A A43U G48C C60G: the yeast fitness was no more than 0.5. Take C11A C24U U32A U35C U59C: the yeast fitness is no more than 0.5.

As to C11A C30U G56A A69C, the yeast fitness is no more than 0.5. To C11A C31A U53A belongs no more than 0.5. For G10C U32C A42C G68C, the yeast fitness was no more than 0.5. As to C11A C22G C34A G41A A70U, the yeast fitness was no more than 0.5. Take G10U A15U C31G G50C U59C: the yeast fitness is no more than 0.5. As for C11A G17U A20G C31A, the yeast fitness was no more than 0.5. To G10C U28G G39A C49A C55U belongs no more than 0.5; to C11A A40G U53C, 0.619; to C11A A21U A43U G58C C60A C66U, 0.563. Regarding C11A A15U A20C C34G A65C, the yeast fitness was no more than 0.5. As for C11A A21U A43U A57G, the yeast fitness is no more than 0.5. For the variant C11A A14U C30U C33A A36U A57G A69G, the yeast fitness was no more than 0.5.

C11A A15G C31A C60A: the yeast fitness was no more than 0.5. With G10C U19G C29U U54A, the yeast fitness is no more than 0.5. To C11A C24U U32A U35C C55A G58A belongs no more than 0.5. To C11A C31U U53A belongs 0.513. In the case of C11A C33A A36C, the yeast fitness was 0.506.

Regarding G10U A14U, the yeast fitness is no more than 0.5. As for C11A A36U A40C, the yeast fitness was no more than 0.5. As for C11A C29G U54A, the yeast fitness is 0.69.

As for C11A C27U C33U U35C C61G A65G, the yeast fitness was no more than 0.5. To C11A A21U G41A G58A A65G belongs no more than 0.5; to C11A A20U U32C G68C, no more than 0.5; to C11A G18A C27U C34G A42C, no more than 0.5.

For C11A A20U U47C, the yeast fitness is no more than 0.5. For C11A A43G, the yeast fitness came to 0.621. In the case of C11A G17C C22G G23C G58C A70G, the yeast fitness is no more than 0.5. To C11A A69C belongs 0.671. For C11A C30G G48C, the yeast fitness is no more than 0.5. To C11A A14C C34A belongs 0.58; to C11A A14G U19G A43C U53A C66U, 0.601; to C11A A42G U53G, no more than 0.5. To C11A C31A G68C belongs no more than 0.5; to G10C U26A C61G A70C, no more than 0.5; to C11A G18A G68A, no more than 0.5.

For C11A G18A A36U G41C C55U U64C, the yeast fitness is no more than 0.5. To C11A G18A C31U belongs 0.535; to C11A A21C U26G A69C, no more than 0.5; to G10C U35G A43C U47C C55U, no more than 0.5. On to C11A C61U A65G G67C, for which the yeast fitness is no more than 0.5. On to C11A A21C U64A, for which the yeast fitness was found to be 0.688. C11A A42G U64A G67A: the yeast fitness was no more than 0.5. To C11A C24G C34U C49A belongs no more than 0.5. Consider C11A C34A G44C A70U, for which the yeast fitness was no more than 0.5. On to G10C U26A G38A A40U, for which the yeast fitness was no more than 0.5. On to C11A C29U A43C, for which the yeast fitness was found to be 0.599. To C11A A43G C61U belongs no more than 0.5; to C11A C31A G44C A65U, no more than 0.5; to C11A C31A G44C A65G, 0.553. To G10C U28G C33G C49U A69U belongs no more than 0.5.

On to G10C U35G C66U, for which the yeast fitness is no more than 0.5. C11A A15U C30A A42C: the yeast fitness is no more than 0.5.

Take C11A A15G A20G A37C G50A G67C: the yeast fitness was no more than 0.5.

Regarding C11A C30A, the yeast fitness amounted to 0.523.

With C11A C30U, the yeast fitness was 0.598. Regarding C11A C30G, the yeast fitness is no more than 0.5.

As to C11A C22G G25A C34A G41A C66A, the yeast fitness is no more than 0.5. With G10U G12A A43C A69G, the yeast fitness was 0.566.

As for C11A C24G C34G A36G, the yeast fitness was no more than 0.5. Consider C11A A21C C31A G58A, for which the yeast fitness was no more than 0.5. For C11A C27A A40C A43G G48C A65G, the yeast fitness came to 0.541.

With G10U A69U, the yeast fitness turned out to be 0.864. To C11A C31U C34U G58C C60U C62U G63C belongs no more than 0.5; to C11A C34A C55U C60A, no more than 0.5; to C11A G23A A43U, no more than 0.5. Take C11A C29A A42G: the yeast fitness was no more than 0.5.

As for C11A C31G C34G C46G U59A G63A, the yeast fitness is no more than 0.5.

For the variant G10U A20C A57G, the yeast fitness stood at 0.511. C11A C31G A42U: the yeast fitness came to 0.537. On to C11A C27G G67C, for which the yeast fitness was no more than 0.5. Turning to C11A A20U U32C, the yeast fitness stood at 0.733.

Consider C11A A21G C34U A37G U47C A57G C62U, for which the yeast fitness is no more than 0.5. To C11A A36C G56C belongs 0.614; to G10C U28G C33G C49U, no more than 0.5; to G10C U26A C49U, no more than 0.5.

For C11A G23C G52C, the yeast fitness was determined as 0.57.

As to C11A A21U C27A U35G, the yeast fitness was no more than 0.5. For the variant G10C U26C A45G C49U C55G, the yeast fitness was no more than 0.5.

As for C11A C24U C34A A37U C62A C66A, the yeast fitness was 0.599. To G10C U53A C66U belongs no more than 0.5; to C11A C27A C29U G58A, no more than 0.5. C11A C61A: the yeast fitness turned out to be 0.613. As for C11A C61U, the yeast fitness came out at 0.621.

G10C U32C A42C: the yeast fitness is no more than 0.5. Regarding C11A C24A U26A G44C, the yeast fitness is no more than 0.5.

With C11A C33G C34G C61A, the yeast fitness is no more than 0.5. Regarding G10C U26A C31U, the yeast fitness is 0.578. To G10C U32A A43C C49A belongs no more than 0.5; to C11A C27U C46G, 0.524. As to C11A A37U G48A, the yeast fitness is no more than 0.5. With C11A C27A G67A, the yeast fitness came to 0.626. For the variant C11A C24G C30G G56A, the yeast fitness was no more than 0.5.
